ChEMBL document CHEMBL3864174, “Scaffold-Hopping of Aurones: 2-Arylideneimidazo[1,2-a]pyridinones as Topoisomerase IIα-Inhibiting Anticancer Agents” (ACS Med Chem Lett, 2016)
Active and inactive are the calls of the source. The calls are words filed in the database; no cut-off is given here.

Assays:
[1] = Cytotoxicity against African green monkey Vero cells assessed as reduction in colony formation after 48 hrs by crystal violet-staining based assay; type: toxicity, cell-based; conditions: chlorocebus sabaeus; for CC50 at 48 h: Vero cells, read-out: LC50; for Activity: vero, 48 h
[2] = (§1) Cytotoxicity against HEK293T cells assessed as cells growth inhibition after 48 hrs by MTT assay; type: functional, cell-based; conditions: Homo sapiens, HEK-293T
Outline: (§2)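 MTT colorimetric assay. HEK-293T (kidney line) and VERO cells were tested, and the IC50 was taken as the concentration giving 50% growth inhibition.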

[3] = biological target: DNA topoisomerase 2-alpha (Homo sapiens) (UniProt P11388); test: Inhibition of human Topo2alpha-mediated kDNA decatenation at 100 uM after 30 mins by SDS-based agarose gel electrophoresis
Chain of DNA topoisomerase 2-alpha (Homo sapiens) (P11388 whole entry): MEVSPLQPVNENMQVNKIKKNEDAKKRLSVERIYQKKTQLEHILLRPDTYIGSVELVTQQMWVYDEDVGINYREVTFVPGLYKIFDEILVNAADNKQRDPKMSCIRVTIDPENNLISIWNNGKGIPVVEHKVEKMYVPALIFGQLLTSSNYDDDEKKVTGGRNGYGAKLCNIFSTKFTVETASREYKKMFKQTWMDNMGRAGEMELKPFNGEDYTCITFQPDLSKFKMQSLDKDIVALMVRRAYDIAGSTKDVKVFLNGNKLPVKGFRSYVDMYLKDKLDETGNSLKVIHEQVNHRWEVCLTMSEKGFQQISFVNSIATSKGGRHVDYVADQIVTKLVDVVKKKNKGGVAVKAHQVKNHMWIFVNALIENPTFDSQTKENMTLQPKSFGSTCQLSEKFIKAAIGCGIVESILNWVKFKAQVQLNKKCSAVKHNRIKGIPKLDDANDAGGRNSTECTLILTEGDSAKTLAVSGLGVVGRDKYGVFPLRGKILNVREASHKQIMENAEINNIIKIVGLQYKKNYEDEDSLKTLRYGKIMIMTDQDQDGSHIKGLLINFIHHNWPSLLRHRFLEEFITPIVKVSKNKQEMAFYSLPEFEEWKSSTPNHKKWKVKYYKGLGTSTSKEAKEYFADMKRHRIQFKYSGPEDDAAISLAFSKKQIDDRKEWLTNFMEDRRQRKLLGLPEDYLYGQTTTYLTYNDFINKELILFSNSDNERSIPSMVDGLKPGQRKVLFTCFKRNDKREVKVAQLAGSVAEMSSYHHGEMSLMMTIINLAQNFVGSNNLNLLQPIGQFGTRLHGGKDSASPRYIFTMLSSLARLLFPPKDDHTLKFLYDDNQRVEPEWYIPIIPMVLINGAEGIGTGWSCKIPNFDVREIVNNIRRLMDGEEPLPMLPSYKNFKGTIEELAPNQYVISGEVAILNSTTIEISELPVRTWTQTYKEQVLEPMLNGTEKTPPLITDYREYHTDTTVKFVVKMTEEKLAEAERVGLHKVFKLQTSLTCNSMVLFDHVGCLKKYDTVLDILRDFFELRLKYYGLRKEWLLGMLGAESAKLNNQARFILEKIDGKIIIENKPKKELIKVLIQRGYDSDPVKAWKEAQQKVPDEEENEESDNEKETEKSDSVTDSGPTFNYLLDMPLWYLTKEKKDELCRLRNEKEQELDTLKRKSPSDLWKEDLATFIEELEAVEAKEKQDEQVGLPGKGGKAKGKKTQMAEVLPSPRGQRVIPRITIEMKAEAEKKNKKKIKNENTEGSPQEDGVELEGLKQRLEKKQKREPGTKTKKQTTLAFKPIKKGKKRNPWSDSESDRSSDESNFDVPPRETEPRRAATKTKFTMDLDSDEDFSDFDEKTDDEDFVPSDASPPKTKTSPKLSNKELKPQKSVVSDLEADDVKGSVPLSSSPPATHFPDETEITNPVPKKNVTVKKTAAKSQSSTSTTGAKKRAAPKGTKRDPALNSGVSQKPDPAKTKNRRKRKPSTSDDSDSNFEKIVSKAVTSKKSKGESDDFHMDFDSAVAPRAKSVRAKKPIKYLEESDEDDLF

[4] = Cytotoxicity against African green monkey Vero cells assessed as cells growth inhibition after 48 hrs by MTT assay; type: toxicity, cell-based, Chlorocebus sabaeus; conditions: for IC50 at 48 h: African green monkey (Chlorocebus sabaeus), Vero cells; for Activity: chlorocebus sabaeus, vero, 48 h; outline: as §2
[5] = (§3) Cytotoxicity against HEK293T cells assessed as reduction in colony formation after 48 hrs by crystal violet-staining based assay; type: functional; conditions: Homo sapiens, HEK-293T, read-out: LC50 (the source's name)
[6] = test system: MCF7; test: Cytotoxicity against human MCF7 cells assessed as reduction in colony formation after 48 hrs by crystal violet-staining based assay; type: functional, cell-based
[7] = test system: MCF7; test: Inhibition of topoisomerase in human MCF7 cell nuclear lysates assessed as reduction in relaxation of supercoiled plasmid DNA NFkB substrate at 10 to 70 nM after 30 mins by ethidium bromide-staining based agarose gel electrophoresis
Outline: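 Ex vivo topoisomerase assay using MCF-7 nuclear lysate with NFkB plasmid as substrate. Compound ranged from 10 nM to 75 nM, with lanes for plasmid alone and untreated lysate, and an etoposide lane at 45 µM.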

[8] = Cell cycle arrest in human MCF7 cells assessed as accumulation at G2/M phase at 70 nM after 48 hrs by propidium iodide-staining based FACS analysis (reference value: 41 +/- 2.8 %); type: functional
[9] = Cell cycle arrest in human MCF7 cells assessed as accumulation at subG1 phase at 100 nM after 48 hrs by propidium iodide-staining based FACS analysis (reference value: 0.8 +/- 0.1 %); type: functional
[10] = biological target: DNA topoisomerase 2-alpha (Homo sapiens) (UniProt P11388); test: Poison activity at human Topo2alpha using pUC19 as substrate assessed as DNA cleavage-complex formation at 100 uM measured after 20 mins by ethidium bromide staining based SDS-agarose gel electrophoresis
[11] = Cytotoxicity against human MDA-MB-231 cells assessed as reduction in cell viability after 48 hrs by MTT assay; type: functional, cell-based; conditions: MDA-MB-231, 48 h
[12] = test system: HEK-293T; test: as §1; type: functional, cell-based; conditions: Homo sapiens; outline: as §2
[13] = Inhibition of tubulin polymerization in human MCF7 cells assessed as suppression of protein assembly after 15 mins by spectrophotometric analysis; type: cell-based
[14] = test system: HEK-293T; test: as §3; type: functional; conditions: Homo sapiens
[15] = Cytotoxicity against human MDA-MB-468 cells assessed as reduction in cell viability after 48 hrs by MTT assay; type: functional, cell-based; conditions: MDA-MB-468, 48 h
[16] = Binding affinity to DNA (unknown origin) assessed as occurrence of hypochromism after 1 hr by UV-Vis spectrophotometric analysis
Outline: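 UV absorption of DNA near 260 nm, recorded with and without increasing compound concentrations; hypochromism was taken as the binding read-out.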

[17] = test system: MCF7; test: Cytotoxicity against human MCF7 cells assessed as cells growth inhibition after 48 hrs by MTT assay; type: functional, cell-based
[18] = Cell cycle arrest in human MCF7 cells assessed as accumulation at G0 phase at 2000 nM after 48 hrs by propidium iodide-staining based FACS analysis; type: functional
[19] = Cell cycle arrest in human MCF7 cells assessed as accumulation at G2/M phase at 2000 nM after 48 hrs by propidium iodide-staining based FACS analysis; type: functional

Compound | CC50 at 48 h [1] [µM] | IC50 [2] [µM] | inhibition [3] | IC50 at 48 h [4] [µM] | CC50 [5] [µM] | Activity [6] | other results
O=C1/C(=C/c2ccc(Cl)cc2)N=C2C=CC=CN12 | 1.5 | 0.03 | Active | 0.2 | 0.04 | Active | –
O=C1/C(=C/c2ccc(Cl)cc2)N=C2C(Br)=CC(Br)=CN12 | – | – | Active | – | – | – | –
COc1ccc(OC)c(/C=C2\N=C3C=CC=CN3C2=O)c1 | 1.5 | 0.15 | Active | 1.5 | 0.06 | Active | –
O=C1/C(=C/c2ccc(Br)cc2)N=C2C=CC=CN12 | 1.5 | 0.045 | Active | 0.2 | 0.02 | Dose-dependent effect | Activity [1]: Dose-dependent effect; inhibition [7]: Active; Activity [8]: 33.2%; Activity [9]: 19.9%; Activity [10]: Active; IC50 [11]: 0.076 µM; growth inhibition (GI) [12]: Dose-dependent effect; IC50 [13]: 0.06 µM; Activity [4]: Dose-dependent effect; Activity [14]: Dose-dependent effect; IC50 [15]: 0.07 µM; Kb [16]: 2.5e+06 M⁻¹; growth inhibition (GI) [17]: Dose-dependent effect
CC1=CN2C(=O)/C(=C/c3ccc(Cl)cc3)N=C2C=C1 | – | – | Active | – | – | – | –
COc1cccc(/C=C2\N=C3C=CC=CN3C2=O)c1 | 1.5 | 0.08 | Active | 1.5 | 0.075 | Active | –
O=C1/C(=C/c2ccc(Cl)cc2)N=C2C=CC(Br)=CN12 | – | – | Active | – | – | – | –
COc1ccc(/C=C2\Oc3ccccc3C2=O)cc1 [4'-METHOXY-AURONE] | – | 0.7 | Active | 2.5 | – | Dose-dependent effect | Activity [1]: Dose-dependent effect; IC50 [11]: 0.6 to 0.84 µM; growth inhibition (GI) [12]: Dose-dependent effect; Activity [4]: Dose-dependent effect; Activity [14]: Dose-dependent effect; IC50 [15]: 0.6 to 0.84 µM; growth inhibition (GI) [17]: Dose-dependent effect
O=C1/C(=C/c2ccc(Cl)cc2)N=C2C=CC(Cl)=CN12 | 1.5 | 0.045 | Active | 1.5 | 0.04 | Active | –
COc1cc([C@@H]2c3cc4c(cc3[C@@H](O[C@@H]3O[C@@H]5CO[C@@H](C)O[C@H]5[C@H](O)[C@H]3O)[C@H]3COC(=O)[C@H]23)OCO4)cc(OC)c1O [ETOPOSIDE] | – | 22 | Active | 50 | – | – | –
COc1cc(/C=C2\N=C3C=CC=CN3C2=O)cc(OC)c1OC | 1 | 0.01 | – | 0.2 | 0.055 | Active | –
COc1ccc(/C=C2\N=C3C=CC(Cl)=CN3C2=O)cc1 | 1.5 | 0.08 | – | 1.5 | 0.04 | Active | –
CN(C)c1ccc(/C=C2\N=C3C=CC=CN3C2=O)cc1 | – | – | Active | – | – | – | –
COc1ccc(/C=C\c2cc(OC)c(OC)c(OC)c2)cc1O [COMBRETASTATIN A4] | – | – | – | – | – | – | IC50 [13]: 2.5 µM; Activity [18]: Active; Activity [19]: Active
O=C1/C(=C/c2ccc(Br)cc2)Oc2ccccc21 | – | 0.9 | Active | 2.4 | – | Dose-dependent effect | Activity [1]: Dose-dependent effect; IC50 [11]: 0.6 to 0.84 µM; growth inhibition (GI) [12]: Dose-dependent effect; Activity [4]: Dose-dependent effect; Activity [14]: Dose-dependent effect; IC50 [15]: 0.6 to 0.84 µM; growth inhibition (GI) [17]: Dose-dependent effect
O=C1/C(=C/c2ccc(O)cc2)N=C2C=CC=CN12 | 1.5 | 0.04 | – | 1.5 | 0.05 | Active | –
